The test system of one assay is HCT-116. Put plainly: Cytotoxicity against human HCT116 cells after 72 hrs by phosphatase assay. It is filed as functional, cell-based. Conditions: HCT-116, 72 h. The procedure, abridged:
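Cells diluted to 30,000 cells/mL in DMEM with 10% FBS and seeded into 96-well plates (100 μL per well), then grown 24 h at 37 °C under 5% CO2. Test agents were made as 1 mM DMSO stocks with 10-fold serial dilutions and tested at six concentrations over 0–1,000 nM or 0–10,000 nM, in duplicate, for 72 h. Acid phosphatase read-out: substrate in 0.1 M NaOAc pH 5.5 with 0.1% Triton X-100, 15 min at 37 °C, stopped with NaOH, A405.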

The subject of a further assay is HCT-116/VM46. The experiment in a line: Cytotoxicity against vinblastine-resistant human HCT116/VM46 cells after 72 hrs by phosphatase assay. The format is functional, cell-based. The settings on record: HCT-116/VM46, 72 h. The procedure, abridged:
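Cells diluted to 30,000 cells/mL in DMEM with 10% FBS and seeded into 96-well plates (100 μL per well), then grown 24 h at 37 °C under 5% CO2. Test agents were made as 1 mM DMSO stocks with 10-fold serial dilutions and tested at six concentrations over 0–1,000 nM or 0–10,000 nM, in duplicate, for 72 h. Acid phosphatase read-out: substrate in 0.1 M NaOAc pH 5.5 with 0.1% Triton X-100, 15 min at 37 °C, stopped with NaOH, A405. IC50 is the mean of 4–16 determinations.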

The text below walks through data of ChEMBL document CHEMBL2311295 (J Med Chem, 2013).

Take `CC[C@]1(SC#N)C[C@H]2CN(CCc3c([nH]c4ccccc34)[C@@](C(=O)OC)(c3cc4c(cc3OC)N(C)[C@H]3[C@@](O)(C(=O)OC)[C@H](OC(C)=O)[C@]5(CC)C=CCN6CC[C@]43[C@@H]65)C2)C1`: the IC50 with HCT-116 was 550 nM.
On to `CC[C@]1(NC(=O)Nc2ccc(Cl)cc2)C[C@H]2CN(CCc3c([nH]c4ccccc34)[C@@](C(=O)OC)(c3cc4c(cc3OC)N(C)[C@H]3[C@@](O)(C(=O)OC)[C@H](OC(C)=O)[C@]5(CC)C=CCN6CC[C@]43[C@@H]65)C2)C1`, for which the half-inhibitory concentration (IC50) was 6.7 nM in the assay with HCT-116 and 590 nM in the assay with HCT-116/VM46.
On to `CC[C@]1(NC=O)C[C@H]2CN(CCc3c([nH]c4ccccc34)[C@@](C(=O)OC)(c3cc4c(cc3OC)N(C)[C@H]3[C@@](O)(C(=O)OC)[C@H](OC(C)=O)[C@]5(CC)C=CCN6CC[C@]43[C@@H]65)C2)C1`, for which inhibition with HCT-116 was half-maximal at 85 nM (IC50).
Same read-out and setting: to `CC[C@]1(NC(C)=O)C[C@H]2CN(CCc3c([nH]c4ccccc34)[C@@](C(=O)OC)(c3cc4c(cc3OC)N(C)[C@H]3[C@@](O)(C(=O)OC)[C@H](OC(C)=O)[C@]5(CC)C=CCN6CC[C@]43[C@@H]65)C2)C1` belongs 90 nM.
For the compound `CC[C@]1(NC(=O)Nc2ccc(C)cc2)C[C@H]2CN(CCc3c([nH]c4ccccc34)[C@@](C(=O)OC)(c3cc4c(cc3OC)N(C)[C@H]3[C@@](O)(C(=O)OC)[C@H](OC(C)=O)[C@]5(CC)C=CCN6CC[C@]43[C@@H]65)C2)C1`, the IC50 came out at 4.8 nM in the assay on HCT-116 and 330 nM in the assay with HCT-116/VM46.
The like results for `CC[C@]1(NC(N)=S)C[C@H]2CN(CCc3c([nH]c4ccccc34)[C@@](C(=O)OC)(c3cc4c(cc3OC)N(C)[C@H]3[C@@](O)(C(=O)OC)[C@H](OC(C)=O)[C@]5(CC)C=CCN6CC[C@]43[C@@H]65)C2)C1` were, in that order, 7.7 nM and 2000 nM.
The like results for `CC[C@]1(NC(=O)NCCO)C[C@H]2CN(CCc3c([nH]c4ccccc34)[C@@](C(=O)OC)(c3cc4c(cc3OC)N(C)[C@H]3[C@@](O)(C(=O)OC)[C@H](OC(C)=O)[C@]5(CC)C=CCN6CC[C@]43[C@@H]65)C2)C1` were, in that order, 8.8 nM and above 1000 nM.
Take `CC[C@]1(NC(=O)NCCc2ccccc2)C[C@H]2CN(CCc3c([nH]c4ccccc34)[C@@](C(=O)OC)(c3cc4c(cc3OC)N(C)[C@H]3[C@@](O)(C(=O)OC)[C@H](OC(C)=O)[C@]5(CC)C=CCN6CC[C@]43[C@@H]65)C2)C1`: the values for the half-inhibitory concentration (IC50) in the assay on HCT-116 and in the assay on HCT-116/VM46 were 6.3 nM and 590 nM, respectively.
Taken in the same sequence, the figures for `CC[C@]1(NC(=O)Nc2ccccc2)C[C@H]2CN(CCc3c([nH]c4ccccc34)[C@@](C(=O)OC)(c3cc4c(cc3OC)N(C)[C@H]3[C@@](O)(C(=O)OC)[C@H](OC(C)=O)[C@]5(CC)C=CCN6CC[C@]43[C@@H]65)C2)C1` were 5.1 nM and 390 nM.
Consider `CC[C@]1(NC)C[C@H]2CN(CCc3c([nH]c4ccccc34)[C@@](C(=O)OC)(c3cc4c(cc3OC)N(C)[C@H]3[C@@](O)(C(=O)OC)[C@H](OC(C)=O)[C@]5(CC)C=CCN6CC[C@]43[C@@H]65)C2)C1`, for which the IC50 is 60 nM in the assay with HCT-116 and 8500 nM in the assay on HCT-116/VM46.
As for `CC[C@]1(NC(=O)Nc2ccc(C(F)(F)F)cc2)C[C@H]2CN(CCc3c([nH]c4ccccc34)[C@@](C(=O)OC)(c3cc4c(cc3OC)N(C)[C@H]3[C@@](O)(C(=O)OC)[C@H](OC(C)=O)[C@]5(CC)C=CCN6CC[C@]43[C@@H]65)C2)C1`, the half-maximal inhibitory concentration (IC50) was 7.1 nM with HCT-116 and 610 nM in the assay with HCT-116/VM46.
`CC[C@]1(N=C=S)C[C@H]2CN(CCc3c([nH]c4ccccc34)[C@@](C(=O)OC)(c3cc4c(cc3OC)N(C)[C@H]3[C@@](O)(C(=O)OC)[C@H](OC(C)=O)[C@]5(CC)C=CCN6CC[C@]43[C@@H]65)C2)C1`: the IC50 with HCT-116 came out at 530 nM.
Take `CC[C@]1(NC(=O)NCc2ccco2)C[C@H]2CN(CCc3c([nH]c4ccccc34)[C@@](C(=O)OC)(c3cc4c(cc3OC)N(C)[C@H]3[C@@](O)(C(=O)OC)[C@H](OC(C)=O)[C@]5(CC)C=CCN6CC[C@]43[C@@H]65)C2)C1`: the 50% inhibitory concentration (IC50) in the assay with HCT-116 was determined as 5.1 nM; with HCT-116/VM46, 530 nM.
In the case of `CC[C@@H]1C[C@H]2CN(CCc3c([nH]c4ccccc34)[C@@](C(=O)OC)(c3cc4c(cc3OC)N(C)[C@H]3[C@@](O)(C(=O)OC)[C@H](OC(C)=O)[C@]5(CC)C=CCN6CC[C@]43[C@@H]65)C2)C1` [ROSEAMINE], the midpoint of inhibition with HCT-116, the IC50, lay at 60 nM.
As to `CC[C@]1(NC(=O)NCc2ccccn2)C[C@H]2CN(CCc3c([nH]c4ccccc34)[C@@](C(=O)OC)(c3cc4c(cc3OC)N(C)[C@H]3[C@@](O)(C(=O)OC)[C@H](OC(C)=O)[C@]5(CC)C=CCN6CC[C@]43[C@@H]65)C2)C1`, the IC50 in the assay on HCT-116 was found to be 5.6 nM; in the assay on HCT-116/VM46, 670 nM.
Taken in the same sequence, the figures for `CCCCNC(=O)N[C@@]1(CC)C[C@H]2CN(CCc3c([nH]c4ccccc34)[C@@](C(=O)OC)(c3cc4c(cc3OC)N(C)[C@H]3[C@@](O)(C(=O)OC)[C@H](OC(C)=O)[C@]5(CC)C=CCN6CC[C@]43[C@@H]65)C2)C1` were 4.6 nM and 270 nM.
In the assay on HCT-116, `CC[C@]1(NC(=O)Oc2ccc([N+](=O)[O-])cc2)C[C@H]2CN(CCc3c([nH]c4ccccc34)[C@@](C(=O)OC)(c3cc4c(cc3OC)N(C)[C@H]3[C@@](O)(C(=O)OC)[C@H](OC(C)=O)[C@]5(CC)C=CCN6CC[C@]43[C@@H]65)C2)C1` registered a 50% inhibitory concentration (IC50) of 55 nM.
On to `CCN(CC)C(=O)N[C@@]1(CC)C[C@H]2CN(CCc3c([nH]c4ccccc34)[C@@](C(=O)OC)(c3cc4c(cc3OC)N(C)[C@H]3[C@@](O)(C(=O)OC)[C@H](OC(C)=O)[C@]5(CC)C=CCN6CC[C@]43[C@@H]65)C2)C1`, for which the 50% inhibitory concentration (IC50) in the assay with HCT-116 came out at 6.7 nM; in the assay on HCT-116/VM46 it was 450 nM.
Taken in the same sequence, the figures for `CC[C@]1(NC(=O)Nc2ccc(OC)cc2)C[C@H]2CN(CCc3c([nH]c4ccccc34)[C@@](C(=O)OC)(c3cc4c(cc3OC)N(C)[C@H]3[C@@](O)(C(=O)OC)[C@H](OC(C)=O)[C@]5(CC)C=CCN6CC[C@]43[C@@H]65)C2)C1` were 2 nM and 230 nM.
For the compound `CC[C@]1(N=[N+]=[N-])C[C@H]2CN(CCc3c([nH]c4ccccc34)[C@@](C(=O)OC)(c3cc4c(cc3OC)N(C)[C@H]3[C@@](O)(C(=O)OC)[C@H](OC(C)=O)[C@]5(CC)C=CCN6CC[C@]43[C@@H]65)C2)C1`, the 50% inhibitory concentration (IC50) in the assay on HCT-116 amounted to 690 nM.
With `CC[C@]12C=CCN3CC[C@@]4(c5cc([C@@]6(C(=O)OC)C[C@@H]7CN(CCc8c6[nH]c6ccccc86)C[C@@](CC)(N(C)C)C7)c(OC)cc5N(C)[C@H]4[C@@](O)(C(=O)OC)[C@@H]1OC(C)=O)[C@@H]32`, the concentration for half-maximal inhibition (IC50) in the assay on HCT-116 is 980 nM; in the assay on HCT-116/VM46, above 10000 nM.
Take `CCNC(=O)N(C)[C@@]1(CC)C[C@H]2CN(CCc3c([nH]c4ccccc34)[C@@](C(=O)OC)(c3cc4c(cc3OC)N(C)[C@H]3[C@@](O)(C(=O)OC)[C@H](OC(C)=O)[C@]5(CC)C=CCN6CC[C@]43[C@@H]65)C2)C1`: the IC50 came to 520 nM in the assay on HCT-116 and 8500 nM in the assay with HCT-116/VM46.
Compound `CC[C@]1(NC(=O)OC)C[C@H]2CN(CCc3c([nH]c4ccccc34)[C@@](C(=O)OC)(c3cc4c(cc3OC)N(C)[C@H]3[C@@](O)(C(=O)OC)[C@H](OC(C)=O)[C@]5(CC)C=CCN6CC[C@]43[C@@H]65)C2)C1` yielded an IC50 in the assay on HCT-116 of 75 nM.
Take `CC[C@]1(OC(=O)N(C)C)C[C@H]2CN(CCc3c([nH]c4ccccc34)[C@@](C(=O)OC)(c3cc4c(cc3OC)N(C)[C@H]3[C@@](O)(C(=O)OC)[C@H](OC(C)=O)[C@]5(CC)C=CCN6CC[C@]43[C@@H]65)C2)C1`: the concentration for half-maximal inhibition (IC50) in the assay with HCT-116 came to 4700 nM; in the assay with HCT-116/VM46 it was 9100 nM.
Take `CC[C@]1(NC(=S)Nc2ccccc2)C[C@H]2CN(CCc3c([nH]c4ccccc34)[C@@](C(=O)OC)(c3cc4c(cc3OC)N(C)[C@H]3[C@@](O)(C(=O)OC)[C@H](OC(C)=O)[C@]5(CC)C=CCN6CC[C@]43[C@@H]65)C2)C1`: the concentration for half-maximal inhibition (IC50) was 40 nM in the assay with HCT-116 and 650 nM in the assay on HCT-116/VM46.
The like results for `CC[C@]1(NC(=S)N(C)C)C[C@H]2CN(CCc3c([nH]c4ccccc34)[C@@](C(=O)OC)(c3cc4c(cc3OC)N(C)[C@H]3[C@@](O)(C(=O)OC)[C@H](OC(C)=O)[C@]5(CC)C=CCN6CC[C@]43[C@@H]65)C2)C1` were, in that order, 8.7 nM and 250 nM.
Taken in the same sequence, the figures for `CC[C@]1(NC(=O)Nc2ccc(F)cc2)C[C@H]2CN(CCc3c([nH]c4ccccc34)[C@@](C(=O)OC)(c3cc4c(cc3OC)N(C)[C@H]3[C@@](O)(C(=O)OC)[C@H](OC(C)=O)[C@]5(CC)C=CCN6CC[C@]43[C@@H]65)C2)C1` were 3.9 nM and 400 nM.
Taken in the same sequence, the figures for `CC[C@]1(NC(=O)N2CCOCC2)C[C@H]2CN(CCc3c([nH]c4ccccc34)[C@@](C(=O)OC)(c3cc4c(cc3OC)N(C)[C@H]3[C@@](O)(C(=O)OC)[C@H](OC(C)=O)[C@]5(CC)C=CCN6CC[C@]43[C@@H]65)C2)C1` were 4.5 nM and 360 nM.
Consider `CC[C@]1(NC(=O)NCc2ccccc2)C[C@H]2CN(CCc3c([nH]c4ccccc34)[C@@](C(=O)OC)(c3cc4c(cc3OC)N(C)[C@H]3[C@@](O)(C(=O)OC)[C@H](OC(C)=O)[C@]5(CC)C=CCN6CC[C@]43[C@@H]65)C2)C1`, for which the IC50 is 7.3 nM in the assay with HCT-116 and 740 nM with HCT-116/VM46.

In general, IC50 refers to the concentration that inhibits the measured activity by half. Lower therefore signals greater potency in that assay.
